# Measured values: the EternaBench riboswitch data
# Tested on: MS2 coat protein
# Test: apparent Kd, MS2 coat protein; higher = weaker binding; RNA-MaP array; FMN 200 µM where present
# Method in brief: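 Designs were transcribed by stalled E. coli RNA polymerase on Illumina sequencing-chip clusters. They were titrated with SNAP-549-labelled MS2 coat protein from 0.7 or 1.5 nM, doubling to 3 µM, in 100 mM Tris-HCl pH 7.5, 80 mM KCl, 4 mM MgCl2, BSA, DTT, yeast tRNA and Tween-20, without and then with constant ligand. The apparent Kd is the median of filtered per-cluster fits after normalisation of green signal to red-channel RNA signal and control-cluster median Fmax.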
# [1] = designed as: OFF switch for flavin mononucleotide, no ligand
# [2] = ligand present: flavin mononucleotide, designed as: OFF switch for flavin mononucleotide
# [3] = designed as: ON switch for flavin mononucleotide, no ligand
# [4] = ligand present: flavin mononucleotide, designed as: ON switch for flavin mononucleotide
Sequence,apparent Kd [1] [µM],apparent Kd [2] [µM],apparent Kd [3] [µM],apparent Kd [4] [µM]
UUUCUUGGGCAAGGAUAUCCUGUGCGGUUCCGGCUCGUGUCUGUCACAUGAGGAUCACCCAUGUGGGAGAAGGUGCCUGCGGUA,0.00641,0.00677,–,–
AAGUUGUCAGGAUAUCGUUAAUUUAGUUGUUUGUAUUAGUUCGAGAAGGGACAUGAGGAUCACCCAUGUUUGAA,0.0325,0.0405,–,–
UCAUGUCCUGAGGAUAUGUAGCGGAUAAACGCAACAGAAGGCAGGACAUGAGGAUCACCCAUGUGUGCCUUCUA,0.0966,0.0142,–,–
GGAUGACAAAGUCAUCCAAUUCGAACAUGAGGAUCACCCAUGUAGGAUAUCGUACUCAAAGAGUACGAGAAGGACAUGUGCUUU,0.0403,0.154,–,–
UGGUUGUGAGGAUAUACGUUUUUUAACUCUUGUUUUAUACUGUAGAAGGCACAUGAGGAUCACCCAUGUUACGU,0.0224,0.026,–,–
UUCAGCUCGUGAGGAUAUACAUGUGCUGGAAACAGCACUAUUAAGUUCACAUGAGGAUCACCCAUGUAGAAGGCACGAGCUGAG,0.0149,0.0193,–,–
AUAUAUAUCCAGAAGGUGCCAGCGAGAGCUGCACAUGAGGAUCACCCAUGUUGUCGGUGACGACGCAAGGAUAUGGAUAUAUAU,–,–,0.0282,0.00743
GUCGGAAACGACAAGUCAGCUCGUGAGGAUAUACAAUAUUAAAAGAUCACAUGAGGAUCACCCAUGUAGAAGGCACGAGCUGAU,0.0317,0.442,–,–
GCAGCAUAUGCAGGAUAUCAGCACGUGUAGUGCUGAGAAGGGCACAUGAGGAUCACCCAUGUGAUCAAUUAAUAUAUAUGCUGC,0.00636,0.0164,–,–
GCGUUCUUGUAGAAGGUACAUGAAUUCUAUUUUUAACACAUGAAACAUGAGGAUCACCCAUGUUGUAAGGAUAUACAUGAACGC,–,–,0.00698,0.00583
AGAAAAGCAGGAUAUAUCCGGGAUAACAUGAGGAUCACCCAUGUGACCGCUUGAUAUCCUAUAGAAGGGCUUAAGA,0.0244,0.0512,–,–
CUAAUGUGAGGAUAUGGUGUUGAUCGCAGGAAGGAGAUUCUCCAGAAGGCACAUGAGGAUCACCCAUGUAGUGA,0.103,0.0511,–,–
CGUUGAUGAUUUCUUCACAUGAGGAUCACCCAUGUCGCUCGACAGGAUAUAUUUGAGUUGUUUAAGUAGAAGGGUCGCAGAUGC,–,–,0.112,0.183
AAUAAACUCACAGGAUAUAGCAGAGGUCGCGUGAACUUACAGACGACGAUGCUAGAAGGGUGACCACAUGAGGAUCACCCAUGU,–,–,0.591,0.151
CGUAUAUGGGAGAAGGCAUGUCCCAAAGGGCCAUGAGGAUAUCCUAAGUGUACGCUUUGCGACAUGAGGAUCACCCAUGUAGCA,–,–,0.00707,0.00575
CUUGUACUCGGAGGAUAUCGAUAUCAAACAUGAGGAUCACCCAUGUUGAGGAUCACACAUGUAAAUGAGAAGGCUGACGUUGCU,–,–,0.0229,0.0263
CUAUGUUAGCAGGAUAUGCCAUUAUUCUUUUUCGCAGAAGGGCUUACAUGAGGAUCACCCAUGUUACAUUUCUU,0.015,0.0365,–,–
AUCAGCACGUGAGGAUAUGCGUCACUGCGAAAGCAGUACGGUAAGAUCACAUGAGGAUCACCCAUGUAGAAGGCACGAGCUGAU,0.0166,0.0381,–,–
CCCACGUGUGCAGGAUAUCCCACGAGCGCAACAUGAGGAUCACCCAUGUACCUGAGUCUCGGAACGGAGAAGGGUACAUGUUAU,–,–,0.432,0.101
AUUGUGUGAGGAUAUUAGUAGUAAAUGAAUAAAAUUAUUACUGAGAAGGCACAUGAGGAUCACCCAUGUUCCUU,0.0191,0.138,–,–
UUUAUAAAGAUAGGAUAUUGUAUAAUAAUUUAAUAAGAAGGAUCACACAUGAGGAUCACCCAUGUAUGAGGAUCACCCAUGUAU,0.0197,0.0203,–,–
AGCUACGUUUCGUAGCAGUGUCAUCGAGAAGGCCCUGACAUGAGGAUCACCCAUGUUGUUACAUGGGAGGAUAUCGAUGAUACC,–,–,0.0133,0.00532
AAACCUAUAGGAUAUACAUGAGGAUCACCCAUGUUGCGAUUUUUUAGGUAACAGAUCCGUAGAAGGGUAGGUUA,0.0238,0.0576,–,–
UUUUAACAUGAGGAUCACCCAUGUGAGGAUAUCGAAAUUUAUAUUUAUAUUAAUUUAACGAGAAGGCACAUUUU,0.0912,0.114,–,–

Sequence,apparent Kd [1] [µM],apparent Kd [2] [µM],apparent Kd [3] [µM],apparent Kd [4] [µM]
AUGCCUUAUGUAGGAUAUGCAUAGAGUUGCUAUGCAGAAGGACAUGAGGAUCACCCAUGUAUGUAUACCAUACAUAUCUGGCAU,0.0356,0.316,–,–
GCAUGACAUGUAGGAUAUCGAGCGCCGAGCGCUCGAGAAGGACAUGAGGAUCACCCAUGUAUUCCGAAUGAAUCAAGUCAUGCA,0.0143,0.0162,–,–
GAGAGAGGGUGAGGAUAUUCAGUAAUAAUGAUAGAAGAAGGCACAGACAUGAGGAUCACCCAUGUGGGAAUAAUCCAGAGAGAG,–,–,0.182,0.207
UAAUGAGAGCAGGAUAUCUUAUAAAUGUAUGAAAGAGAAGGGCUCACAUGAGGAUCACCCAUGUGGUCCUAGAU,0.034,0.163,–,–
CGAGAUACGCUCGACCGAAAGGUACAUGAGGAUCACCCAUGUAGAAGGCGAUCCGCAACUCGGAUUGAGGAUAUAUACUACACA,0.0318,0.0244,–,–
GUAGCUAUCGGAGGAUAUUCAUACCGGAAACGGACAUGAGGAUCACCCAUGUGGCGAAAGCAUUGGGAGAAGGCCGAUAGCUAC,–,–,0.576,0.0197
GGAGCACACAUUAACAUGAGGAUCACCCAUGUCAAAAGACAUGAGGAUAUGGAUCCGAAAAGGAUCCAGAAGGCAUGGAGCUCC,–,–,0.169,0.0105
AGGCAAUCAGGAUAUACAUGAGGAUCACCCAUGUGUACAAAGCACAUCCGAUCUAGAUGUAGAAGGGAUAUGCA,0.0191,0.0358,–,–
GUUUCCACAGGAAGGAACACUCGGAGAAGGGCACAUGAGGAUCACCCAUGUGCGGCUCGUCACGUGCAGGAUAUUCGAUAUAGA,0.0072,0.0175,–,–
AUGUACCGGUGAGGAUAUUUUUAAUAGAGCUUUAUGAUAUACAUGAGGAUCACCCAUGUUACUUUAAAGAAGGCAUCGGAUUAA,0.019,0.014,–,–
CUCAAACAUGAGGAUCACCCAUGUGUUGUCAUGGGAGGAUAUCUAAGUUCAUUGUAUUCAGGAGAAGGCCUAUGUC,–,–,0.31,0.0344
UGUCGGAGCAGAGGAUAUUACAUGAGGAUCACCCAUGUAUGAACCAAUAGCUGGAAACAGCAUUGUAAGAAGGCUGCUCCGACA,0.00475,0.0121,–,–
GACAUGGUCCAGAAGGGCUAUUUAUUUAAGUAUUAUUUAGAACAGCAUAGCAGGAUAUGGCUAACAUGAGGAUCACCCAUGUUC,–,–,0.0188,0.0116
GUGAAGGUAGGAUAUACGAUAAUAUAGGGUAGAUAUAUAACACAUGAGGAUCACCCAUGUAGAAGGACCAAUUG,0.0342,0.122,–,–
UCCACUACUGAGAAGGGAUACAUAUAGUUCUAGUCAGGAUAUCGAUACAGUGCAGCAUGAGGACAUGAGGAUCACCCAUGUAUU,–,–,0.0221,0.0162
UCGGCGCGAGGAUAUGCGGUUCCUCCCUCGGGCCGGAGCGUACAUGAGGAUCACCCAUGUAGAAGGCGCGCCGC,0.0139,0.0151,–,–
UGUCGGAGCAGAGGAUAUUACAUGAGGAUCACCCAUGUAUGAACCAAUAGCUGGAAACAGCAAUGUUAGAAGGCUGCUCCGACA,0.00523,0.00686,–,–
GCACCUUUAUUUGAACCGAUACGAACAUGAGGAUCACCCAUGUAGGAUAUGCUUAAAGUUGUGUUGCAGAAGGACAUUUAGUGC,0.00876,0.00831,–,–
UGUUGAUAGCAGAAGGACAUGAGGAUCACCCAUGUAAGGAUACAAAUAUAUGUAGGAUAUGCUAUUGACUAAGAGUGAGCGUUC,0.00855,0.0189,–,–
UGAAUGUGAGGAUAUGGUGAGUAGUGCCAGAGCGCUGCUCACCAGAAGGCACAUGAGGAUCACCCAUGUACUUG,0.0643,0.179,–,–
UAGAUGGCUCAGGAUAUUUGCCAACUAACUCGCGAAGAAGGGAGCACAUGAGGAUCACCCAUGUGAUCGAACGG,0.0188,0.0456,–,–
ACAGGUUAAGGAUAUACAUGAGGAUCACCCAUGUCGAGUAUCUUGUCAUGCCGCCCAUGUAGAAGGUAACAUGG,0.0135,0.017,–,–
AAGAAGGACGCAGGAUAUCCAGGACCUCCCGCAGGAGAAGGGCGAGACAUGAGGAUCACCCAUACAUGAGGAUCACCCAUGUAA,0.0204,0.0223,–,–
UUGGAGUACGUAGGAUAUGUAGGAUUUUCCUACAUGAGGAUCACCCAUGUUAGCAUGGAAGAAGGACAGAAGGACGUGCUCCAU,–,–,1.04,0.0781
